Values after ≈ are worked out from the molar mass of the structure shown. Active and inactive are the calls of the source. The calls are words filed in the database; no cut-off is given here. Where a SMILES comes first, the peptide text is derived from it. The star is where a group is joined. Boc = CC(C)(C)OC(=O)*; NHBn = c1ccc(CN*)cc1
Tests used:
Escherichia coli = test: Antibacterial activity against Escherichia coli ATCC 35218 assessed as inhibition of bacterial growth by CLSI method; format: functional, organism-based
Klebsiella pneumoniae = test: Antibacterial activity against Klebsiella pneumoniae ATCC BAA1705 assessed as inhibition of bacterial growth by CLSI method; format: functional, organism-based
Staphylococcus aureus = test: Antibacterial activity against methicillin-resistant Staphylococcus aureus ATCC 33591 assessed as inhibition of bacterial growth by CLSI method; format: functional, organism-based
Pseudomonas aeruginosa = test: Antibacterial activity against Pseudomonas aeruginosa ATCC 27853 assessed as inhibition of bacterial growth by CLSI method; format: functional, organism-based
Aspergillus fumigatus = test: Antifungal activity against Aspergillus fumigatus ATCC 1022 assessed as inhibition of fungal growth by CLSI method; format: functional, organism-based
Vero = test: Cytotoxicity against African green monkey Vero cells assessed as reduction in cell viability incubated for 48 hrs by Neutral red assay; format: cell-based; conditions: chlorocebus sabaeus
How it was run: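 VERO monkey kidney cells seeded at 25,000 cells/well and incubated 24 h to confluency. Peptide added, then a further 48 h incubation. Viability read by neutral red uptake.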

Candida albicans = test: Antifungal activity against Candida albicans ATCC 10231 assessed as inhibition of fungal growth by CLSI method; format: functional, organism-based
Cryptococcus neoformans = test: Antifungal activity against Cryptococcus neoformans ATCC 90113 assessed as inhibition of fungal growth by CLSI method; format: functional, organism-based
Enterococcus = test: Antibacterial activity against vancomycin resistant Enterococcus ATCC MP-1 assessed as inhibition of bacterial growth by CLSI method; format: functional, organism-based

MIC (Cryptococcus neoformans) [µg/mL]	Compound	IC50 (Escherichia coli) [µg/mL]	Activity (Klebsiella pneumoniae)	IC50 (Staphylococcus aureus) [µg/mL]	MIC (Staphylococcus aureus) [µg/mL]	IC50 (Pseudomonas aeruginosa) [µg/mL]	Activity (Aspergillus fumigatus)	Activity (Vero) [µg/mL]	Activity (Candida albicans)	IC50 (Cryptococcus neoformans) [µg/mL]	IC50 (Enterococcus) [µg/mL]	MIC (Enterococcus) [µg/mL]	MIC (Pseudomonas aeruginosa) [µg/mL]	MIC (Escherichia coli) [µg/mL]
5	Cc1ccc(-c2nc(C[C@H](N)C(=O)N[C@@H](Cc3c[nH]c4ccccc34)C(=O)N[C@@H](CCCNC(=N)N)C(=O)NCc3ccccc3)c[nH]2)cc1.Cl.Cl		inactive				inactive	> 10	inactive	3.36				
> 20	CCc1ccc(-c2nc(C[C@H](NC(=O)OC(C)(C)C)C(=O)N[C@@H](Cc3c[nH]c4ccccc34)C(=O)N[C@@H](CCCNC(=N)N)C(=O)OC)c[nH]2)cc1		inactive				inactive	> 10	inactive	9.66 (≈ 13.5 µM)				
> 20	COC(=O)[C@H](CCCNC(=N)N)NC(=O)[C@H](Cc1c[nH]c2ccccc12)NC(=O)[C@@H](N)Cc1c[nH]c(-c2ccc(C)cc2)n1.Cl.Cl		inactive				inactive	> 10	inactive	8.98				
> 20	COC(=O)[C@H](CCCNC(=N)N)NC(=O)[C@H](Cc1c[nH]c2ccccc12)NC(=O)[C@@H](N)Cc1c[nH]c(-c2ccccc2)n1.Cl.Cl		inactive				inactive	> 10	inactive	9.23				
> 20	CC(C)(C)OC(=O)N[C@@H](Cc1c[nH]c(-c2ccccc2)n1)C(=O)N[C@@H](Cc1c[nH]c2ccccc12)C(=O)N[C@@H](CCCNC(=N)N)C(=O)NCc1ccccc1		inactive				inactive	> 10	inactive	7.93 (≈ 10.4 µM)				
1.25 (≈ 1.35 µM)	C[C@@H]1[C@H](O)[C@@H](C)/C=C/C=C/C=C/C=C/C=C/C=C/C=C/[C@H](O[C@@H]2O[C@H](C)[C@@H](O)[C@H](N)[C@@H]2O)C[C@@H]2O[C@](O)(C[C@@H](O)C[C@@H](O)[C@H](O)CC[C@@H](O)C[C@@H](O)CC(=O)O[C@H]1C)C[C@H](O)[C@H]2C(=O)O [AMPHOTERICIN B]													
10	Cl.Cl.N=C(N)NCCC[C@H](NC(=O)[C@H](Cc1c[nH]c2ccccc12)NC(=O)[C@@H](N)Cc1c[nH]cn1)C(=O)NCc1ccccc1 (H-His-Trp-Arg-NHBn)		inactive				inactive	> 10	inactive	4.92				
10	COC(=O)[C@H](CCCNC(=N)N)NC(=O)[C@H](Cc1c[nH]c2ccccc12)NC(=O)[C@@H](N)Cc1c[nH]cn1.Cl.Cl (H-His-Trp-Arg-OMe)		inactive				inactive	> 10	inactive	2.41				
10	Cl.Cl.N=C(N)NCCC[C@H](NC(=O)[C@H](Cc1c[nH]c2ccccc12)NC(=O)[C@@H](N)Cc1c[nH]c(-c2ccccc2)n1)C(=O)NCc1ccccc1		inactive				inactive	> 10	inactive	5.31				
> 20	COC(=O)[C@H](CCCNC(=N)N)NC(=O)[C@H](Cc1c[nH]c2ccccc12)NC(=O)[C@H](Cc1c[nH]c(-c2ccc(C)cc2)n1)NC(=O)OC(C)(C)C		inactive				inactive	> 10	inactive	7.66 (≈ 10.9 µM)				
> 20	COC(=O)[C@H](CCCNC(=N)N)NC(=O)[C@H](Cc1c[nH]c2ccccc12)NC(=O)[C@H](Cc1c[nH]c(-c2ccccc2)n1)NC(=O)OC(C)(C)C		inactive				inactive	> 10	inactive	8.85 (≈ 12.9 µM)				

Second part, the molecule before the results:

Compound	MIC (Cryptococcus neoformans) [µg/mL]	IC50 (Escherichia coli) [µg/mL]	Activity (Klebsiella pneumoniae)	IC50 (Staphylococcus aureus) [µg/mL]	MIC (Staphylococcus aureus) [µg/mL]	IC50 (Pseudomonas aeruginosa) [µg/mL]	Activity (Aspergillus fumigatus)	Activity (Vero) [µg/mL]	Activity (Candida albicans)	IC50 (Cryptococcus neoformans) [µg/mL]	IC50 (Enterococcus) [µg/mL]	MIC (Enterococcus) [µg/mL]	MIC (Pseudomonas aeruginosa) [µg/mL]	MIC (Escherichia coli) [µg/mL]
COC(=O)[C@H](CCCNC(=N)N)NC(=O)[C@H](Cc1c[nH]c2ccccc12)NC(=O)[C@@H](N)Cc1c[nH]c(-c2ccc(-c3ccccc3)cc2)n1.Cl.Cl	2.5	> 20	inactive	7.81	10	> 20	inactive	> 10	inactive	1.51	13.2	20		
Cl.Cl.N=C(N)NCCC[C@H](NC(=O)[C@H](Cc1c[nH]c2ccccc12)NC(=O)[C@@H](N)Cc1c[nH]c(-c2ccc(-c3ccccc3)cc2)n1)C(=O)NCc1ccccc1	5	> 20	inactive	4.44	5	18.7	inactive	> 10	inactive	1.17	8.33	20	> 20	
CCc1ccc(-c2nc(C[C@H](N)C(=O)N[C@@H](Cc3c[nH]c4ccccc34)C(=O)N[C@@H](CCCNC(=N)N)C(=O)NCc3ccccc3)c[nH]2)cc1.Cl.Cl	10	> 20	inactive	18.4	20	> 20	inactive	> 10	inactive	2.26	13.5	20		
Cc1ccc(-c2nc(C[C@H](NC(=O)OC(C)(C)C)C(=O)N[C@@H](Cc3c[nH]c4ccccc34)C(=O)N[C@@H](CCCNC(=N)N)C(=O)NCc3ccccc3)c[nH]2)cc1	5 (≈ 6.44 µM)	> 20	inactive	17.5 (≈ 22.5 µM)	20 (≈ 25.7 µM)	> 20	inactive	> 10	inactive	4.34 (≈ 5.59 µM)	> 20			
CCCCc1ccc(-c2nc(C[C@H](NC(=O)OC(C)(C)C)C(=O)N[C@@H](Cc3c[nH]c4ccccc34)C(=O)N[C@@H](CCCNC(=N)N)C(=O)OC)c[nH]2)cc1	2.5 (≈ 3.36 µM)	17.9 (≈ 24 µM)	inactive	9.29 (≈ 12.5 µM)	10 (≈ 13.4 µM)	> 20	inactive	> 10	inactive	1.99 (≈ 2.68 µM)	7.82 (≈ 10.5 µM)	20 (≈ 26.9 µM)		> 20
CC(C)(C)OC(=O)N[C@@H](Cc1c[nH]cn1)C(=O)N[C@@H](Cc1c[nH]c2ccccc12)C(=O)N[C@@H](CCCNC(=N)N)C(=O)NCc1ccccc1 (Boc-His-Trp-Arg-NHBn)			inactive				inactive	> 10	inactive	> 20				
CCc1ccc(-c2nc(C[C@H](N)C(=O)N[C@@H](Cc3c[nH]c4ccccc34)C(=O)N[C@@H](CCCNC(=N)N)C(=O)OC)c[nH]2)cc1.Cl.Cl	2.5	17.4	inactive	> 20		> 20	inactive	> 10	inactive	1.85	> 20			> 20
CC(C)(C)OC(=O)N[C@@H](Cc1c[nH]c(-c2ccc(-c3ccccc3)cc2)n1)C(=O)N[C@@H](Cc1c[nH]c2ccccc12)C(=O)N[C@@H](CCCNC(=N)N)C(=O)NCc1ccccc1	2.5 (≈ 2.98 µM)	> 20	inactive	4.56 (≈ 5.43 µM)	10 (≈ 11.9 µM)	19.8 (≈ 23.6 µM)	inactive	> 10	inactive	2.15 (≈ 2.56 µM)	8.82 (≈ 10.5 µM)	10 (≈ 11.9 µM)		
CCCCc1ccc(-c2nc(C[C@H](N)C(=O)N[C@@H](Cc3c[nH]c4ccccc34)C(=O)N[C@@H](CCCNC(=N)N)C(=O)NCc3ccccc3)c[nH]2)cc1.Cl.Cl	5	16.3	inactive	4.46	10	17.2	inactive	> 10	inactive	2.27	9.99	20	> 20	> 20
CCc1ccc(-c2nc(C[C@H](NC(=O)OC(C)(C)C)C(=O)N[C@@H](Cc3c[nH]c4ccccc34)C(=O)N[C@@H](CCCNC(=N)N)C(=O)NCc3ccccc3)c[nH]2)cc1	2.5 (≈ 3.16 µM)	> 20	inactive	8.93 (≈ 11.3 µM)	20 (≈ 25.3 µM)	> 20	inactive	> 10	inactive	1.5 (≈ 1.9 µM)	14.9 (≈ 18.8 µM)	> 20		
COC(=O)[C@H](CCCNC(=N)N)NC(=O)[C@H](Cc1c[nH]c2ccccc12)NC(=O)[C@H](Cc1c[nH]c(-c2ccc(-c3ccccc3)cc2)n1)NC(=O)OC(C)(C)C	> 20	> 20	inactive	16.3 (≈ 21.3 µM)	> 20	> 20	inactive	> 10	inactive	8.06 (≈ 10.6 µM)				
